The record followed here is ChEMBL document CHEMBL1138678, “Concise synthesis and structure-activity relationships of combretastatin A-4 analogues, 1-aroylindoles and 3-aroylindoles, as novel classes of potent antitubulin agents” (J Med Chem, 2004).

The subject of assay [1] is MCF7. Nature of the assay: Concentration required for the 50% inhibition of human breast cancer (MCF-7) cell line growth. In kind it is functional, cell-based.
Assay [2] concerns MKN-45. Description: Concentration required for the 50% inhibition of human stomach cancer (MKN45) cell line growth. It counts as functional, cell-based.
The test system of assay [3] is NUGC-3. Description: Concentration required for the 50% inhibition of human stomach cancer (NUGC3) cell line growth. It counts as functional, cell-based.
Assay [4] deals with MES-SA. Nature of the assay: Concentration required for the 50% inhibition of human uterine cancer (MESSA) cell line growth. It counts as functional, cell-based.
Assay [5] deals with A549. Description: Concentration required for the 50% inhibition of human lung caner (A549) cell line growth. It counts as functional, cell-based.
In assay [6] the target is Tubulin beta-1 chain (Homo sapiens, UniProt Q9H4B7). Description: Inhibition of tubulin polymerization. In outline: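 MAP-rich tubulin at 2 mg/mL in 100 mM PIPES (pH 6.9), 2 mM MgCl2, 1 mM GTP, 2% (v/v) DMSO with compound. Turbidity read at 350 nm, 37 °C, every 30 s for 30 min. Area under curve scaled between untreated control (100%) and 10 μM colchicine (0%). IC50 by nonlinear regression, at least three experiments.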
Tubulin beta-1 chain, sequence (Q9H4B7 whole entry): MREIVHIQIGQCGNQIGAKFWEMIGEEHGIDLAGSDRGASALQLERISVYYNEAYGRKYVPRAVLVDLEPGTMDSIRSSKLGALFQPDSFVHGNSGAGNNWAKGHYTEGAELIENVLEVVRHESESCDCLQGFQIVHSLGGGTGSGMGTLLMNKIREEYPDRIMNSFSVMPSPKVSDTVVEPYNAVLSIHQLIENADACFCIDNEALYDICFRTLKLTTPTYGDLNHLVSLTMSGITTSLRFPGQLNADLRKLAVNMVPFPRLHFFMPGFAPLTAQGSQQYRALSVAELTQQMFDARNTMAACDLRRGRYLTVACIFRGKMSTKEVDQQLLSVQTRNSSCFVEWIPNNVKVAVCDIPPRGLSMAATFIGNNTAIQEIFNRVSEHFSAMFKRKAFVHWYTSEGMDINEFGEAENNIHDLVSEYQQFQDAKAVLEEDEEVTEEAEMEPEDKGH

Some results are limits rather than exact numbers.

What is called IC50 is the concentration at which inhibition is half-maximal. Low values mean greater potency in that assay, high ones weaker potency in that assay. For `COc1ccc(/C=C\c2cc(OC)c(OC)c(OC)c2)cc1O` [COMBRETASTATIN A4], the IC50 in assay [1] was 8 nM; in assay [2], 82 nM; in assay [3], above 10000 nM; in assay [4], 13 nM; in assay [5] it was 117 nM.
Turning to `COc1ccc2c(C(=O)c3cc(OC)c(OC)c(OC)c3)c[nH]c2c1`, the concentration for half-maximal inhibition (IC50) in assay [1] worked out at 7 nM; in assay [2], 4 nM; in assay [3], 1 nM; in assay [4], 4 nM; in assay [5], 23 nM; in assay [6], 2180 nM.
With `COc1ccc2c(C(=O)c3cc(OC)c(OC)c(OC)c3)c(C)[nH]c2c1`, in assay [6], the IC50 is 900 nM.
For the compound `COc1ccc2[nH]cc(C(=O)c3cc(OC)c(OC)c(OC)c3)c2c1`, the concentration for half-maximal inhibition (IC50) in assay [1] turned out to be 639 nM; in assay [2], 326 nM; in assay [3] it was 360 nM; in assay [4], 884 nM; in assay [5] it was 614 nM.
In turn, `COc1cc(OC)cc(C(=O)c2c[nH]c3cc(OC)ccc23)c1` had a half-maximal inhibitory concentration (IC50) in assay [6] of 2690 nM.
Turning to `COc1ccc2c(ccn2C(=O)c2ccc3c(c2)OCO3)c1`, the IC50 in assay [1], in assay [2], in assay [3], in assay [4] and in assay [5] was above 10000 nM throughout.
As to `COc1cc(C(=O)c2c[nH]c3cccc(OC)c23)cc(OC)c1OC`, the IC50 in assay [1] came to 9060 nM; in assay [2] it was 487 nM; in assay [3], 3360 nM; in assay [4], 9390 nM; in assay [5], 6500 nM.
In assay [6], `COc1ccc2c(c1)cc(C)n2C(=O)c1cc(OC)c(OC)c(OC)c1` registered a 50% inhibitory concentration (IC50) of 3310 nM.
`COc1ccc2c(ccn2C(=O)c2cc(OC)c(OC)c(OC)c2)c1`: the half-inhibitory concentration (IC50) in assay [6] is 3760 nM.
